According to ChEMBL document CHEMBL4145615, “Indolyl Azaspiroketal Mannich Bases Are Potent Antimycobacterial Agents with Selective Membrane Permeabilizing Effects and in Vivo Activity” (J Med Chem, 2018):
In brackets after ≈: the same amount, converted by molar mass.

Legend:
Vero C1008 = test: Cytotoxicity against African green monkey Vero E6 cells assessed as cell growth inhibition after 48 hrs by celltitre 96 aqueous one-based assay; conditions: Chlorocebus sabaeus, Vero C1008, 48 h
[1] = Hemolytic activity against human RBC after 1 hr; type: ADME, cell-based, Erythrocyte; conditions: red blood cells (erythrocytes)
How it was run: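 Human red blood cells were exposed to the test compound at a range of concentrations in phosphate-buffered saline for 1 h at 37°C. Hemolysis was referenced to 2% Triton X-100, taken as 100% hemolysis. The value reported is the concentration that lyses 50% of RBCs.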

[2] = test system: Mycobacterium tuberculosis; test: Bactericidal activity against Mycobacterium tuberculosis H37Rv ATCC 27294 assessed as 1000 fold reduction in CFU after 7 days; type: functional; conditions: H37Rv ATCC 27294, 168 h, read-out: MBC99.9
How it was run: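 BCG ran 5 days at 37°C, 110 rpm; H37Rv ran 7 days at 37°C, 80 rpm. CFU counted on 7H10 agar. MBC99.9 is the 1000-fold CFU reduction versus inoculum at time zero. Average of 2 or more determinations.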

[3] = test system: Mycobacterium tuberculosis; test: Loebicidal activity against nutrient-starved nongrowing Mycobacterium tuberculosis H37Rv ATCC 27294 assessed as 1000 fold reduction in CFU after 7 days; type: functional
How it was run: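 Mtb H37Rv nutrient-starved, non-growing bacilli prepared from a roller-bottle culture. 1 mL at OD600 = 0.05 exposed to a range of concentrations for 7 days at 37°C, 80 rpm. CFU counted on 7H10 agar. LCC99.9 is the 1000-fold reduction versus drug-free inoculum at time zero.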

[4] = test system: Mycobacterium tuberculosis; test: Antimycobacterial activity against Mycobacterium tuberculosis H37Rv ATCC 27294 after 7 days by broth dilution method; type: functional; conditions: H37Rv ATCC 27294, 168 h
[5] = test system: Mycobacterium tuberculosis; test: Bactericidal activity against Mycobacterium tuberculosis H37Rv ATCC 27294 after 5 days; type: functional; conditions: H37Rv ATCC 27294, 120 h, read-out: MBC99.9
[6] = Half life in rat liver microsomes at 1 uM preincubated for 5 mins followed by NADPH addition measure up to 45 mins by LC-MS analysis; type: ADME, microsome; conditions: 0.75 h
How it was run: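 Male rat liver microsomes, incubated 45 min at 37°C. Half-life reported as mean ± SD.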

[7] = Cmax in CD1 mouse at 25 mg/kg, po administered as single dose by LC/MS-MS analysis; type: ADME, organism-based; set-up: dose 25 mg/kg, route oral; conditions: in vivo
How it was run: (§1)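 Uninfected CD-1 mice (n=2 per compound), single oral dose 25 mg/kg as a solution in 5% DMA/65% PEG300/30% D5W. Blood taken at 30 min, 1, 3, 5 h and plasma separated by centrifugation. Lungs taken at 5 h and homogenized in ~5 volumes PBS. Levels measured by LC/MS-MS after acetonitrile/methanol protein precipitation with verapamil internal standard. AUC and Cmax calculated from mean concentrations.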

Mus musculus [8] = test: AUC in CD1 mouse at 25 mg/kg, po administered as single dose by LC/MS-MS analysis; type: ADME, organism-based; conditions: in vivo; how it was run: as §1
[9] = Plasma concentration in CD1 mouse at 25 mg/kg, po administered as single dose measured at 5 hrs post dose by LC/MS-MS analysis; type: ADME, organism-based; how it was run: as §1
Mus musculus [10] = test: Toxicity in CD1 mouse at 25 mg/kg, po administered as single dose by LC/MS-MS analysis; type: organism-based; conditions: in vivo
How it was run: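 Uninfected CD-1 mice (n=2 per compound) received a single oral 25 mg/kg dose as a solution in 5% DMA/65% PEG300/30% D5W. Tail-bleed blood was taken at 30 min, 1, 3 and 5 h and spun to plasma. Lungs were taken at 5 h and homogenized in about 5 volumes of PBS. Samples were acetonitrile/methanol-precipitated with verapamil internal standard and quantified by LC-MS/MS against standard curves in drug-free CD1 plasma.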

Mus musculus [11] = test: Acute toxicity in BALB/c mouse at 100 mg/kg administered via oral gavage for 3 days measured over 7 days; type: organism-based; conditions: in vivo, 168 h
How it was run: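 BALB/c mice, 3 per group, oral gavage at 100 mg/kg in 200 μL of equal volumes PEG400 and 5% glucose. Dosed on three consecutive days, then monitored 7 days. Euthanized by CO2 and examined for gross pathological changes.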

[12] = Drug uptake in lung of Mycobacterium tuberculosis H37Rv infected BALB/c mouse at 100 mg/kg administered 6 days per week for 4 weeks via oral gavage; type: ADME, organism-based; conditions: in vivo, read-out: Drug uptake
[13] = Selectivity index, ratio of IC50 for African green monkey Vero E6 cells to MIC50 for Mycobacterium bovis BCG ATCC 35734; type: toxicity, Vero C1008; conditions: read-out: Selectivity Index
[14] = Drug uptake in lungs of CD1 mouse at 25 mg/kg, po administered as single dose measured at 5 hrs post dose by LC/MS-MS analysis; type: ADME, organism-based; conditions: lung, read-out: Drug uptake; how it was run: as §1
[15] = Ratio of drug level in CD1 mouse lung to plasma at 25 mg/kg, po administered as single dose measured at 5 hrs post dose by LC/MS-MS analysis; type: ADME, organism-based
How it was run: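 Blood taken at 30 min, 1, 3, 5 h and plasma separated by centrifugation. Lungs taken at 5 h and homogenized in ~5 volumes PBS. Levels measured by LC/MS-MS after acetonitrile/methanol protein precipitation with verapamil internal standard. AUC and Cmax calculated from mean concentrations.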

Row | SMILES | IC50 (Vero C1008) [µM] | ΔTm (Lipid bilayer) [°C] | HC50 at 1 h [1] [µM] | MIC50 [4] [µM] | MIC90 [4] [µM] | selectivity ratio [13] | also measured
1 | CCCCCCCCn1ccc2cc(OCCCN3CCCCCC3)ccc21 | 34 | 1 |  |  |  |  | 
2 | CCCCCCCCn1cc(CN2CCC3(CC2)OCCCO3)c2ccc(OC)cc21 | 29 | 4 | 64 | 0.44 (≈ 0.189 µg/mL) | 0.76 (≈ 0.326 µg/mL) |  | MBC [2]: 3.2 µM (≈ 1.37 µg/mL); LCC99 [3]: 18 µM; MBC [5]: 3.2 µM (≈ 1.37 µg/mL); t1/2 [6]: 27.7 min; Cmax [7]: 64.8 ng/mL; AUC (Mus musculus [8]): 282 ng·h/mL; concentration at 5 h [9]: 58.5 ng/mL; Activity (Mus musculus [10]): Non-Toxic; Activity (Mus musculus [11]): Non-Toxic; concentration [12]: 3000 nM
3 | CCCCCCCCn1cc(CNC2Cc3ccccc3C2)c2ccc(OC)cc21 | 24 |  |  |  |  | 6 | 
4 | CCCCCCCCn1cc(CN2CCC3(CCO3)CC2)c2ccc(OC)cc21 | 31 |  | 88 |  |  | 16 | 
5 | CCCCCCCCn1cc(CN2CCC3(CCc4ccccc43)CC2)c2ccc(OC)cc21 | 31 |  | > 300 |  |  | 31 | 
6 | CCCCCCCCn1cc(CN2[C@H]3CCC[C@@H]2CCC3)c2ccc(OC)cc21 | 31 |  | 109 |  |  | 8 | 
7 | CCCCCCCCn1cc(CN2CCC3(CC2)OCCO3)c2ccc(OC)cc21 |  |  | 75 | 1.2 (≈ 0.498 µg/mL) | 2.3 (≈ 0.954 µg/mL) |  | t1/2 [6]: 17.4 min; Cmax [7]: 42 ng/mL; AUC (Mus musculus [8]): 173 ng·h/mL; concentration at 5 h [9]: 33 ng/mL; concentration at 5 h [14]: 468 ng/g; Kp at 5 h [15]: 14.2; Activity (Mus musculus [10]): Non-Toxic; Activity (Mus musculus [11]): Non-Toxic; concentration [12]: 1000 nM
8 | CCCCCCCCn1cc(CN2CCC3(CC2)SCCS3)c2ccc(OC)cc21 | > 200 | 4 | > 300 | 0.7 (≈ 0.313 µg/mL) | 1.1 (≈ 0.491 µg/mL) | > 400 | 
9 | CCCCCCCCn1cc(CNCC2CCC3CC3C2)c2ccc(OC)cc21 (stereo not drawn) | 20 |  |  |  |  | 13 | 
10 | CCCCCCCCn1cc(CNCC2CCC3(CCCC3)O2)c2ccc(OC)cc21 (stereo not drawn) | 21 |  |  |  |  | 12 | 
11 | CCCCCCCCn1cc(CN2CCC3(CC2)OC(C)C(C)O3)c2ccc(OC)cc21 (stereo not drawn) | 34 |  | 76 |  |  | 49 | 
12 | CCCCCCCCn1cc(CN2CCC3(CC2)OCCCS3)c2ccc(OC)cc21 | 39 | 4 | > 300 | 0.5 (≈ 0.222 µg/mL) | 0.8 (≈ 0.356 µg/mL) |  | MBC [2]: 3.2 µM (≈ 1.42 µg/mL); LCC99.9 [3]: <18 µM; MBC [5]: 3.2 µM (≈ 1.42 µg/mL); t1/2 [6]: 32.9 min; Cmax [7]: 60.6 ng/mL; AUC (Mus musculus [8]): 224 ng·h/mL; concentration at 5 h [9]: 55.2 ng/mL; concentration at 5 h [14]: 1600 ng/g; Kp at 5 h [15]: 28.9; Activity (Mus musculus [10]): Non-Toxic
13 | CCCCCCCCn1cc(CN2CCC3(CC2)OCCS3)c2ccc(OC)cc21 | 64 | 4 | > 300 | 0.6 (≈ 0.258 µg/mL) | 0.95 (≈ 0.409 µg/mL) |  | 
14 | CCCCCCCCn1cc(CN2CCC3(CC2)SCCCS3)c2ccc(OC)cc21 | 152 |  | > 300 | 0.5 (≈ 0.23 µg/mL) | 0.78 (≈ 0.359 µg/mL) |  | 
15 | CCCCCCCCn1cc(CN2CCC3(C=Cc4ccccc43)CC2)c2ccc(OC)cc21 | 44 |  | > 300 |  |  | 44 | 
16 | CCCCCCCCn1cc(CN2CCOC3(CCCOC3)C2)c2ccc(OC)cc21 (stereo not drawn) | > 500 |  | > 300 |  |  | > 278 | 
